Experimental findings from ChEMBL document CHEMBL4014308, “Amphiphilic Tobramycin-Lysine Conjugates Sensitize Multidrug Resistant Gram-Negative Bacteria to Rifampicin and Minocycline” (J Med Chem, 2017) are described below.

Values after ≈ are worked out from the molar mass of the structure shown. Active and inactive are the calls of the source. No cut-off for these calls is given here.

In general, MIC refers to the least concentration at which growth counts as inhibited. A higher MIC goes with a less susceptible organism. Broadly, the mortality is the share of the test organisms that died.

Assay type in all cases: functional
In test [1] the test system is Pseudomonas aeruginosa. As to the kind of experiment: Bactericidal activity against Pseudomonas aeruginosa PAO1 at 0.125 times antibacterial MIC after 6 hrs.
For test [2], the system named is Klebsiella pneumoniae. Kind of test: Antibacterial activity against multidrug-resistant Klebsiella pneumoniae 116381 after 18 hrs by microtiter dilution assay. To be noted: Klebsiella pneumoniae, 116381, 18 h. In short, it runs like this: (§1)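 Broth microdilution following CLSI guidelines. An overnight culture was adjusted to 0.5 McFarland in saline, then diluted 1:50 in Mueller-Hinton broth. This inoculum was added in equal volume to 2-fold serial dilutions of agent in MHB and incubated 18 h at 37 °C. MIC was the lowest concentration with no visible growth.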

Test [3] concerns Acinetobacter baumannii. As to the kind of experiment: Antibacterial activity against multidrug-resistant Acinetobacter baumannii AB030 after 18 hrs by microtiter dilution assay. To be noted: AB030, 18 h. In short, it runs like this: as §1
The test system of test [4] is Enterobacter cloacae. Kind of test: Antibacterial activity against multidrug-resistant Enterobacter cloacae 117029 after 18 hrs by microtiter dilution assay. The note with it: Enterobacter cloacae, 117029, 18 h. Put shortly:
as §1

Test [5] concerns Acinetobacter baumannii. As to the kind of experiment: Antibacterial activity against multidrug-resistant Acinetobacter baumannii 110193 after 18 hrs by microtiter dilution assay. The note with it: Acinetobacter baumannii, 110193, 18 h. In short, it runs like this:
as §1

Test [6] has as its system Acinetobacter baumannii. Kind of test: Antibacterial activity against multidrug-resistant Acinetobacter baumannii AB027 after 18 hrs by microtiter dilution assay. The note with it: AB027, 18 h. Put shortly:
as §1

For test [7], the system named is Acinetobacter baumannii. As to the kind of experiment: Antibacterial activity against multidrug-resistant Acinetobacter baumannii AB031 after 18 hrs by microtiter dilution assay. The note with it: AB031, 18 h. In short, it runs like this:
as §1

The test system of test [8] is Pseudomonas aeruginosa. As to the kind of experiment: Antibacterial activity against Pseudomonas aeruginosa PAO1 assessed as ratio of MIC after 25 serial passages to MIC before 25 serial passages by microtiter dilution assay. Put shortly:
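Sequential passaging of wild-type PAO1 with single drugs or drug combinations. MIC was tested in MHB for 18 h. Cells from the well at half the MIC were adjusted to 0.5 McFarland in saline, diluted 1:50 in fresh MHB and used for the next MIC test. This was repeated for 25 passages, and the fold change in MIC was plotted against passage number.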

Test [9] deals with Pseudomonas aeruginosa. Kind of test: Antibacterial activity against Pseudomonas aeruginosa PAO1 after 18 hrs by microtiter dilution assay. To be noted: PAO1, 18 h. In short, it runs like this: as §1
The test system of test [10] is Pseudomonas aeruginosa. As to the kind of experiment: Antibacterial activity against multidrug/extremely drug-resistant/colistin-susceptible Pseudomonas aeruginosa isolate P259-96918 after 18 hrs by microtiter dilution assay. To be noted: isolate P259-96918, 18 h. Put shortly: as §1
In test [11] the test system is Pseudomonas aeruginosa. Kind of test: Antibacterial activity against multidrug/extremely drug-resistant/colistin-susceptible Pseudomonas aeruginosa isolate 100036 after 18 hrs by microtiter dilution assay. The note with it: isolate 100036, 18 h. In short, it runs like this:
as §1

Test [12] deals with Pseudomonas aeruginosa. Kind of test: Bactericidal activity against Pseudomonas aeruginosa PAO1 at 4 times antibacterial MIC after 6 hrs. Put shortly: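 Time-kill with P. aeruginosa PAO1. A 0.5 McFarland suspension was diluted 1:50 in LB broth and exposed to agent in PBS (pH 7.2) at 1/2×, 1×, 2× or 4× MIC at 37 °C for 6 h. Samples at 0, 10, 30, 60, 90, 120, 240 and 360 min were serially diluted in PBS, plated on LB agar, and colonies counted after 20 h at 37 °C.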

The subject of test [13] is Pseudomonas aeruginosa. Kind of test: Antibacterial activity against multidrug/extremely drug-resistant/colistin-susceptible Pseudomonas aeruginosa isolate P264-104354 after 18 hrs by microtiter dilution assay. The note with it: isolate P264-104354, 18 h. In short, it runs like this:
as §1

Test [14] concerns Pseudomonas aeruginosa. As to the kind of experiment: Antibacterial activity against multidrug/extremely drug-resistant/colistin-resistant Pseudomonas aeruginosa isolate 91433 after 18 hrs by microtiter dilution assay. The note with it: isolate 91433, 18 h. In short, it runs like this: as §1
The subject of test [15] is Pseudomonas aeruginosa. Kind of test: Antibacterial activity against multidrug/extremely drug-resistant/colistin-resistant Pseudomonas aeruginosa isolate 101243 after 18 hrs by microtiter dilution assay. The note with it: isolate 101243, 18 h. In short, it runs like this:
as §1

Test [16] relates to Pseudomonas aeruginosa. As to the kind of experiment: Antibacterial activity against multidrug/extremely drug-resistant/colistin-susceptible Pseudomonas aeruginosa isolate 101885 after 18 hrs by microtiter dilution assay. To be noted: isolate 101885, 18 h. In short, it runs like this: as §1
Test [17] deals with Pseudomonas aeruginosa. Kind of test: Antibacterial activity against multidrug/extremely drug-resistant/colistin-susceptible Pseudomonas aeruginosa isolate P262-101856 after 18 hrs by microtiter dilution assay. To be noted: isolate P262-101856, 18 h. Put shortly:
as §1

Test [18] relates to Pseudomonas aeruginosa. As to the kind of experiment: Antibacterial activity against multidrug/extremely drug-resistant/colistin-susceptible Pseudomonas aeruginosa isolate P262-101856 infected in Galleria mellonella assessed as mortality at 75 mg/kg after 24 hrs relative to control. To be noted: isolate P262-101856, 24 h. In short, it runs like this: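 Galleria mellonella larvae (about 250 mg, used within 7 days; 15 per group) were injected with 10 µL of XDR P. aeruginosa P262 at 1.0×10^3 CFU/mL. At 2 h they received a single 10 µL injection: monotherapy at 75 mg/kg, or combinations at 12.5+12.5 to 75+75 mg/kg. PBS vehicle served as control. Survival was scored over 24 h at 37 °C.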

In the case of `CN(C)c1ccc(O)c2c1C[C@H]1C[C@H]3[C@H](N(C)C)C(O)=C(C(N)=O)C(=O)[C@@]3(O)C(O)=C1C2=O` [MINOCYCLINE], the result in [1] was inactive. Moreover, the MIC in [2] was found to be 128 µg/mL (≈ 280 µM); in [3] it was 4 µg/mL (≈ 8.74 µM); in test [4], 128 µg/mL (≈ 280 µM); in [5] it was 2 µg/mL (≈ 4.37 µM); in test [6], 1 µg/mL (≈ 2.19 µM); in [7], 2 µg/mL (≈ 4.37 µM). In addition, the MIC in test [9] came out at 8 µg/mL (≈ 17.5 µM); in test [10], 32 µg/mL (≈ 69.9 µM); in test [11], 32 µg/mL (≈ 69.9 µM); in test [13], 64 µg/mL (≈ 140 µM); in test [14], 64 µg/mL (≈ 140 µM); in [15], 4 µg/mL (≈ 8.74 µM). Also, the results for the MIC in [16] and in [17] were 32 µg/mL (≈ 69.9 µM) and 256 µg/mL (≈ 560 µM), respectively. The Ratio in test [8] was 16. The result in test [12] was Active. Also, the mortality at 75 mg/kg in test [18] turned out to be 100%.
